Data reported in ChEMBL document CHEMBL1932985, “Identification of biaryl sulfone derivatives as antagonists of the histamine H₃ receptor: discovery of (R)-1-(2-(4'-(3-methoxypropylsulfonyl)biphenyl-4-yl)ethyl)-2-methylpyrrolidine (APD916)” (Bioorg Med Chem Lett, 2012).
Each block holds one compound with its values, some of them ahead of it.

Tests used:
Rattus norvegicus [1] = test: Inhibition of RAMH-induced dipsogenia in po dosed Sprague-Dawley rat administered 30 mins prior to RAMH challenge measured up to 20 mins; type: functional; settings: read-out: MED
In short: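 Rats given compound orally 0.5 h (or, for duration of action, at selected times up to 6 h) before RAMH 10 mg/kg SC; water consumed over 20 min measured. Screening doses 1 or 0.3 mg/kg PO, also 0.1 mg/kg; duration study at 0.6 mg/kg PO. MED = minimum dose fully inhibiting drinking; means ± SEM.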

Histamine H3 receptor = Histamine H3 receptor (Rattus norvegicus, UniProt Q9QYN8); test: Displacement of N-[3H]-methylhistamine from histamine H3 receptor in rat cortex membranes; type: cell membranes, Membrane
[2] = molecular target: Voltage-gated inwardly rectifying potassium channel KCNH2 (Homo sapiens, UniProt Q12809); test: Inhibition of human ERG by patch-clamp assay
[3] = Solubility of the compound in water; type: physicochemical
[4] = Ratio of drug level in brain to plasma in Sprague-Dawley rat at 3 mg/kg, po and iv after 0.75 to 3 hrs by LC-MS/MS analysis; type: ADME, organism-based; parameters: dose 3 mg/kg, route oral; settings: read-out: BPR
In short: (§1)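 Brain (µg/mg) and plasma (µg/mL) levels were measured after oral dosing, with three rats per time point. The b/p ratio was the mean of the nine individual ratios.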

[5] = Tmax in Sprague-Dawley rat at 3 mg/kg, po and iv by LC-MS/MS analysis; type: ADME, organism-based; parameters: dose 3 mg/kg, route oral; settings: in vivo
In short: (§2)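 Rats were given the compound both IV and PO in a routine PK study. Tmax came from the PO arm and Vss from the IV arm.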

[6] = Oral bioavailability in Sprague-Dawley rat at 3 mg/kg by LC-MS/MS analysis; type: ADME, organism-based; settings: in vivo
In short: (§3)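 Rat PK after IV and PO dosing; plasma Cmax, Tmax, IV half-life and Vss determined; oral bioavailability from AUCpo/AUCiv. Metabolite exposure determined after a 3 mg/kg PO parent dose.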

[7] = Half life in Sprague-Dawley rat at 3 mg/kg, iv by LC-MS/MS analysis; type: ADME, organism-based; parameters: dose 3 mg/kg, route intravenous; settings: in vivo; in short: as §3
Rattus norvegicus [8] = test: Volume of distribution at steady state in Sprague-Dawley rat at 3 mg/kg, po and iv by LC-MS/MS analysis; type: ADME, organism-based; parameters: dose 3 mg/kg, route oral; settings: in vivo; in short: as §2
[9] = Cmax in Sprague-Dawley rat plasma at 3 mg/kg, po and iv by LC-MS/MS analysis; type: ADME, organism-based; parameters: dose 3 mg/kg, route oral; in short: as §3
Rattus norvegicus [10] = test: Volume of distribution at steady state in Sprague-Dawley rat at 1 mg/kg, po and iv by LC-MS/MS analysis; type: ADME, organism-based; parameters: dose 1 mg/kg, route oral; settings: in vivo; in short: as §2
[11] = Half life in Sprague-Dawley rat at 1 mg/kg, iv by LC-MS/MS analysis; type: ADME, organism-based; parameters: dose 1 mg/kg, route intravenous; settings: in vivo; in short: as §3
[12] = Tmax in Sprague-Dawley rat at 1 mg/kg, po and iv by LC-MS/MS analysis; type: ADME, organism-based; parameters: dose 1 mg/kg, route oral; settings: in vivo; in short: as §2
[13] = Ratio of drug level in brain to plasma in Sprague-Dawley rat at 1 mg/kg, po and iv after 0.75 to 3 hrs by LC-MS/MS analysis; type: ADME, organism-based; parameters: dose 1 mg/kg, route oral; settings: read-out: BPR; in short: as §1
[14] = Oral bioavailability in Sprague-Dawley rat at 1 mg/kg by LC-MS/MS analysis; type: ADME, organism-based; settings: in vivo; in short: as §3
[15] = Cmax in Sprague-Dawley rat plasma at 1 mg/kg, po and iv by LC-MS/MS analysis; type: ADME, organism-based; parameters: dose 1 mg/kg, route oral; in short: as §3

Sequence of Histamine H3 receptor (Q9QYN8 whole entry): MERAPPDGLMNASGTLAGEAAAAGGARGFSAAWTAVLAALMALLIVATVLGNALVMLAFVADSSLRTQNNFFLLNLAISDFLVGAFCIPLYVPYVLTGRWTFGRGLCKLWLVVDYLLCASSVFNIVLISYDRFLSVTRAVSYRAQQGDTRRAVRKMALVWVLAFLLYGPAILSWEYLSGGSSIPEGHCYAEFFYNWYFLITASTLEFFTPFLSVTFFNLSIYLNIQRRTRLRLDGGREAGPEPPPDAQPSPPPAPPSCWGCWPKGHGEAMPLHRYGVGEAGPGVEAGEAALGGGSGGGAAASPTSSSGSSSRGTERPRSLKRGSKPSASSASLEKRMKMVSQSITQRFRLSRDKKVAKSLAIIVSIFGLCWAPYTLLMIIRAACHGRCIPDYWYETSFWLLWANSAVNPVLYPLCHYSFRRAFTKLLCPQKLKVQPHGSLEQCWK
Sequence of Voltage-gated inwardly rectifying potassium channel KCNH2 (Q12809 whole entry): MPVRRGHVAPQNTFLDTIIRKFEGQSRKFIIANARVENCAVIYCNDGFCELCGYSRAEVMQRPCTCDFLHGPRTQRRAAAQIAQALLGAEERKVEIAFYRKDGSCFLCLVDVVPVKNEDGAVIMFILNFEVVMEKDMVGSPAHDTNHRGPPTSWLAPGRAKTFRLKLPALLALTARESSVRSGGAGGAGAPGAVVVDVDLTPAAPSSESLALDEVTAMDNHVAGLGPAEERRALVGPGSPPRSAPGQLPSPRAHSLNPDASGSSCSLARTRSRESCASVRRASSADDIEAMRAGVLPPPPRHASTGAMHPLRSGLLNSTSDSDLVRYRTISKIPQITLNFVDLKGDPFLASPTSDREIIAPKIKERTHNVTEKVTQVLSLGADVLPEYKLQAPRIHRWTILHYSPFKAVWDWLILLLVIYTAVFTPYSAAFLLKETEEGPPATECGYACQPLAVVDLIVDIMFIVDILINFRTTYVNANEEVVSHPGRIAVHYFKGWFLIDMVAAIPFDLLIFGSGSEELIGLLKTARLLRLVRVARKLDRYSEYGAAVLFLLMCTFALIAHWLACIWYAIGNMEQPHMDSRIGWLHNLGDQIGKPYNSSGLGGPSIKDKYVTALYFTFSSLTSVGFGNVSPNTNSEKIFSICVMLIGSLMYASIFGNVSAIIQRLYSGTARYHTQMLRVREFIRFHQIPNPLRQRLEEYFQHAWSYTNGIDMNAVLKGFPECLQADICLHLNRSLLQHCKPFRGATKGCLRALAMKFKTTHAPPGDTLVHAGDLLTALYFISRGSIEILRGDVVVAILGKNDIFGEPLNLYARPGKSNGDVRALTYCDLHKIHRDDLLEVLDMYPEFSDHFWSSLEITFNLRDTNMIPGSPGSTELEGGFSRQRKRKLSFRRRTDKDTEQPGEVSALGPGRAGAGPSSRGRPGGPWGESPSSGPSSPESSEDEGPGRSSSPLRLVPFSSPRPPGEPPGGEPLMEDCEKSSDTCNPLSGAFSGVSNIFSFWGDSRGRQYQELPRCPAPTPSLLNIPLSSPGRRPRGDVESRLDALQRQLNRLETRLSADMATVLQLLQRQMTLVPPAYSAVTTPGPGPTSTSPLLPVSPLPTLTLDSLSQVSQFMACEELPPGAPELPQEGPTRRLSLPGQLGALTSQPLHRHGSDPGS

Compound: C[C@@H]1CCCN1CCc1ccc(-c2ccc(S(=O)(=O)C3CCOCC3)cc2)cc1
minimal effective dose (Rattus norvegicus [1]): 1 mg/kg
Ki (Histamine H3 receptor): 1.1 nM

Compound: C[C@@H]1CCCN1CCc1ccc(-c2ccc(S(=O)(=O)CCCO)cc2)cc1
IC50 [2]: > 30000 nM
minimal effective dose (Rattus norvegicus [1]): 1 mg/kg
Ki (Histamine H3 receptor): 0.8 nM

Compound: CCS(=O)(=O)c1ccc(-c2ccc(CCN3CCC[C@H]3C)cc2)cc1
Kp [4]: 1.75
minimal effective dose (Rattus norvegicus [1]): 0.3 mg/kg
Tmax [5]: 18 min
bioavailability [6]: 46%
half-life [7]: 84 min
Vdss (Rattus norvegicus [8]): 14.3 L/kg
Ki (Histamine H3 receptor): 0.9 nM
Cmax [9]: 57 ng/mL

Compound: C[C@@H]1CCCN1CCc1ccc(-c2ccc(S(=O)(=O)CCO)cc2)cc1
Vdss (Rattus norvegicus [10]): 5 L/kg
minimal effective dose (Rattus norvegicus [1]): 1 mg/kg
half-life [11]: 192 min
Tmax [12]: 30 min
Kp [13]: 0.72
bioavailability [14]: 53.6%
Cmax [15]: 122 ng/mL
Ki (Histamine H3 receptor): 1.2 nM

Further lines, with some results ahead:

Ki (Histamine H3 receptor): 0.17 nM
Compound: C[C@@H]1CCCN1CCc1ccc(-c2ccc(S(=O)(=O)CC3CCOCC3)cc2)cc1
minimal effective dose (Rattus norvegicus [1]): 0.3 mg/kg

Ki (Histamine H3 receptor): 0.2 nM
Compound: C[C@@H]1CCCN1CCc1ccc(-c2ccc(S(=O)(=O)CC3CCCCO3)cc2)cc1 (some centres not stated)

Ki (Histamine H3 receptor): 13.2 nM
Compound: COCCS(=O)(=O)c1ccc(-c2ccc(CCN3CCC[C@@H]3C)cc2)cc1

solubility [3]: > 150 mg/mL
Compound: COCCCS(=O)(=O)c1ccc(-c2ccc(CCN3CCC[C@H]3C)cc2)cc1.O=C(O)CC(O)(CC(=O)O)C(=O)O

Ki (Histamine H3 receptor): 2.65 nM
Compound: CC(C)S(=O)(=O)c1ccc(-c2ccc(CCN3CCC[C@H]3C)cc2)cc1
